Results reported in ChEMBL document CHEMBL1138849, “5-substituted tetrazoles as bioisosteres of carboxylic acids. Bioisosterism and mechanistic studies on glutathione reductase inhibitors as antimalarials” (J Med Chem, 2004).
Where “and” joins values, the source holds several entries; their conditions need not be identical. Equal values may be shown once.

What was measured:
[1] = molecular target: Glutathione reductase (Plasmodium falciparum 3D7, UniProt O15770); experiment: Inhibitory concentration against Plasmodium falciparum glutathione reductase
In short: (§1)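 Recombinant GR (human or P. falciparum) in 100 mM potassium phosphate pH 7.0, 200 mM KCl, 100 μM NADPH, 1 mM GSSG, with 1% final DMSO. Started with 8 milliunits of enzyme. Initial rates of NADPH oxidation read at 340 nm. […] A second set of standard assays used 200 μM GSSG.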

[2] = molecular target: T1, Glutathione reductase, mitochondrial (Homo sapiens, UniProt P00390); experiment: Inhibitory concentration against human glutathione reductase; in short: as §1
T1 sequence (P00390 whole entry): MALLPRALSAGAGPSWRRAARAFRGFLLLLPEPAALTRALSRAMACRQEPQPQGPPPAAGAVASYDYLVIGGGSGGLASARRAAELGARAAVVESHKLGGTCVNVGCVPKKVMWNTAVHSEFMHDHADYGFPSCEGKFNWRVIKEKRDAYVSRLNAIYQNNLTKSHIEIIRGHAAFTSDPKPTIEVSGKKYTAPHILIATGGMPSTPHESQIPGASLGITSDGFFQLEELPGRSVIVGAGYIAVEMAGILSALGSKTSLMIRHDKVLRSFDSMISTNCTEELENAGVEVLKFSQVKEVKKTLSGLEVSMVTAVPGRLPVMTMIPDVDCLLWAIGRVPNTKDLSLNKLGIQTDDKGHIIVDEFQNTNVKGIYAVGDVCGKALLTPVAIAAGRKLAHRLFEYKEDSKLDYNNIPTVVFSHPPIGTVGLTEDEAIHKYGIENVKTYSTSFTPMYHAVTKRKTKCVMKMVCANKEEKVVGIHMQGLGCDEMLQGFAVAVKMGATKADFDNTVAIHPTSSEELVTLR

[3] = tested on: Plasmodium falciparum; experiment: Inhibitory concentration against Plasmodium falciparum […]; type: functional, organism-based; conditions: FcB1/Columbia
[4] = molecular target: T1, Glutathione reductase, mitochondrial; experiment: Inhibitory concentration against human glutathione reductase in the absence of glucose-6-phosphate dehydrogenase (G6PDH); in short: as §1
[5] = molecular target: Glutathione reductase (Plasmodium falciparum) (UniProt Q94655); experiment: Inhibitory concentration against Plasmodium falciparum glutathione reductase
[6] = molecular target: T1, Glutathione reductase, mitochondrial; experiment: Inhibitory concentration against human glutathione reductase in the presence of 200 uM exogenous NADP
[7] = molecular target: T1, Glutathione reductase, mitochondrial; experiment: Inhibitory concentration against human glutathione reductase (In presence of NADPH)
[8] = molecular target: T1, Glutathione reductase, mitochondrial; experiment: Inhibitory concentration against human glutathione reductase (In presence of glutathione disulfide)

Sequence of Glutathione reductase (O15770 whole entry): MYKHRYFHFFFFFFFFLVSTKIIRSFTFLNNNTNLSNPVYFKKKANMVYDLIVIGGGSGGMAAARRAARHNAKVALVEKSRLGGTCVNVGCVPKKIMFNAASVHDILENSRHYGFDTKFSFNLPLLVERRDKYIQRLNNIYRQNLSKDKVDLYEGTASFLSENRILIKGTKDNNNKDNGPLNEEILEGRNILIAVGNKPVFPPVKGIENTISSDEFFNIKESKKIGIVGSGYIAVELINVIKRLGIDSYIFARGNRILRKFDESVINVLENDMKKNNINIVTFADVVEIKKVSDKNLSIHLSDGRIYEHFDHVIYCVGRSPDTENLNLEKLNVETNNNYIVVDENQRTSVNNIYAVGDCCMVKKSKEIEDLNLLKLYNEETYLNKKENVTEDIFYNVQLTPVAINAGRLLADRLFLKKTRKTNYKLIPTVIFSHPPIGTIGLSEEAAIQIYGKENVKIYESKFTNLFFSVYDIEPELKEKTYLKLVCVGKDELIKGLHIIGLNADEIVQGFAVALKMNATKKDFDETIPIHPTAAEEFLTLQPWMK
Sequence of Glutathione reductase (Plasmodium falciparum) (Q94655 whole entry, looked up): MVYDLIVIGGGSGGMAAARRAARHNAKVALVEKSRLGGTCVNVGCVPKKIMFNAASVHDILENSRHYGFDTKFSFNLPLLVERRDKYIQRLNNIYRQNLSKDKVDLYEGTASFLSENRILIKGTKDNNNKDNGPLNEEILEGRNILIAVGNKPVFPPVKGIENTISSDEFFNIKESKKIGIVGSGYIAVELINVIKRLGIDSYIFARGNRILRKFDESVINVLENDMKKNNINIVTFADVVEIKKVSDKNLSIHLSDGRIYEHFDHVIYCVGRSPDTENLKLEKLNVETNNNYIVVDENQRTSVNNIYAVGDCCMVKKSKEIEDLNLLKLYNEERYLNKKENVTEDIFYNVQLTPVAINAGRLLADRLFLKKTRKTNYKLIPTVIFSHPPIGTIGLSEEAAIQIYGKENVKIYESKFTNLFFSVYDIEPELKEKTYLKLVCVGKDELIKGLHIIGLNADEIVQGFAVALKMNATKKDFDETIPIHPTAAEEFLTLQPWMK

SMILES | IC50 [1] | IC50 [2] | IC50 [3] | also measured
CC1=C(CCCCC(=O)NCCC#N)C(=O)c2ccccc2C1=O | 57 µM | 22.7 µM | 1.5 µM | 
CC1=C(CCCCC(=O)O)C(=O)c2ccccc2C1=O |  |  | 4 µM | 
CC1=C(CCCC(=O)NCCC#N)C(=O)c2ccccc2C1=O |  |  | 1.8 µM | 
CC1=C(CCCCCC(=O)O)C(=O)c2ccccc2C1=O | 4.5 µM | 3.2 µM | 3.5 µM | Ki [1]: 3.6 µM; IC50 [4]: 2.7 µM and 1.8 µM; Ki [5]: 3.7 µM; IC50 [6]: 2.7 µM
CC1=C(CCCCCC(=O)OCCN(C)C)C(=O)c2ccccc2C1=O |  |  | 12.6 µM | 
CN(C)c1ccc2nc3ccc(=[N+](C)C)cc-3sc2c1 [METHYLENE BLUE ANHYDROUS] | 6.4 µM | 16 µM |  | 
CC1=C(CCCCCC(=O)NCCC#N)C(=O)c2ccccc2C1=O |  |  | 1 µM | 
CC1=CC(=O)c2ccccc2C1=O [MENADIONE] |  |  |  | Ki [7]: 16.1 µM; Ki [8]: 12.1 µM
CC1=C(CCCCCc2nnnn2CCC#N)C(=O)c2ccccc2C1=O |  |  | 1.1 µM | 
CC1=C(CCCCc2nnnn2CCC#N)C(=O)c2ccccc2C1=O | 10.8 µM | 27 µM | 1.4 µM | 
CC1=C(CCCc2nnnn2CCC#N)C(=O)c2ccccc2C1=O |  |  | 0.9 µM | 
